# According to ChEMBL document CHEMBL4689842, “EUbOPEN Chemogenomics Library wave 1” (2021):
# Test system: HEK-293T
# Assay: Multiplex assay against HEK293T;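 for Population Tubulin-Different-Phenotype (%): share of the cells with healthy nuclei that show this phenotype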
# Format: toxicity, cell-based
# Settings: human
# Procedure, shortened: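 Cells stained live at seeding with Hoechst33342, BioTracker Green Microtubule Cytoskeleton Dye, MitoTracker Red and Annexin V Alexa Fluor 680 were imaged on a CQ1 microscope at 37°C and 5% CO2 after compound addition. Their classification by CellPathfinder machine-learning gating ran from Hoechst high-intensity objects versus normal cells, to healthy, pyknosed or fragmented nuclei among normal cells, to mitotic or apoptotic among pyknosed cells. Tubulin, mitochondrial-mass and membrane-permeability phenotypes are per cents of healthy-nucleus cells.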
# [1] = 12 h, 1 µM, compound concentration 1 uM, replicate 1
# [2] = 12 h, 1 µM, compound concentration 1 uM, replicate 2
# [3] = 12 h, 10 µM, compound concentration 10 uM, replicate 1
# [4] = 12 h, 10 µM, compound concentration 10 uM, replicate 2
# [5] = 24 h, 1 µM, compound concentration 1 uM, replicate 1
# [6] = 24 h, 1 µM, compound concentration 1 uM, replicate 2
# [7] = 24 h, 10 µM, compound concentration 10 uM, replicate 1
# [8] = 24 h, 10 µM, compound concentration 10 uM, replicate 2
# [9] = 48 h, 1 µM, compound concentration 1 uM, replicate 1
# [10] = 48 h, 1 µM, compound concentration 1 uM, replicate 2
# [11] = 48 h, 10 µM, compound concentration 10 uM, replicate 1
# [12] = 48 h, 10 µM, compound concentration 10 uM, replicate 2
compound,measurement,setting,value
Cc1[nH]c(/C=C2\C(=O)Nc3ccc(S(=O)(=O)N(C)c4cccc(Cl)c4)cc32)c(C)c1C(=O)N1CCN(C)CC1,Population Apoptotic (%),[1],60%
same,Population Fragmented Nuclei (%),[1],7%
same,Population Healthy Nuclei (%),[1],47%
same,Population Hoechst High Intensity Objects (%),[1],16%
same,Population Membrane Permeable-Phenotype (%),[1],7%
same,Population Mitochondria Different-Phenotype (%),[1],93%
same,Population Mitotic Cells (%),[1],39%
same,Population Normal (%),[1],83%
same,Population Pyknosed Nuclei (%),[1],44%
same,Population Tubulin-Different-Phenotype (%),[1],91%
same,Total Cell Count,[1],198
same,Population Apoptotic (%),[2],23%
same,Population Fragmented Nuclei (%),[2],6%
same,Population Healthy Nuclei (%),[2],46%
same,Population Hoechst High Intensity Objects (%),[2],4%
same,Population Membrane Permeable-Phenotype (%),[2],18%
same,Population Mitochondria Different-Phenotype (%),[2],52%
same,Population Mitotic Cells (%),[2],76%
same,Population Normal (%),[2],95%
same,Population Pyknosed Nuclei (%),[2],47%
same,Population Tubulin-Different-Phenotype (%),[2],71%
same,Total Cell Count,[2],243
same,Population Apoptotic (%),[3],67%
same,Population Fragmented Nuclei (%),[3],12%
same,Population Healthy Nuclei (%),[3],29%
same,Population Hoechst High Intensity Objects (%),[3],15%
same,Population Membrane Permeable-Phenotype (%),[3],5%
same,Population Mitochondria Different-Phenotype (%),[3],90%
same,Population Mitotic Cells (%),[3],32%
same,Population Normal (%),[3],84%
same,Population Pyknosed Nuclei (%),[3],57%
same,Population Tubulin-Different-Phenotype (%),[3],98%
same,Total Cell Count,[3],214
same,Population Apoptotic (%),[4],50%
same,Population Fragmented Nuclei (%),[4],4%
same,Population Healthy Nuclei (%),[4],40%
same,Population Hoechst High Intensity Objects (%),[4],5%
same,Population Membrane Permeable-Phenotype (%),[4],19%
same,Population Mitochondria Different-Phenotype (%),[4],57%
same,Population Mitotic Cells (%),[4],50%
same,Population Normal (%),[4],94%
same,Population Pyknosed Nuclei (%),[4],55%
same,Population Tubulin-Different-Phenotype (%),[4],93%
same,Total Cell Count,[4],157
same,Population Apoptotic (%),[5],55%
same,Population Fragmented Nuclei (%),[5],11%
same,Population Healthy Nuclei (%),[5],48%
same,Population Hoechst High Intensity Objects (%),[5],18%
same,Population Membrane Permeable-Phenotype (%),[5],3%
same,Population Mitochondria Different-Phenotype (%),[5],85%
same,Population Mitotic Cells (%),[5],44%
same,Population Normal (%),[5],81%
same,Population Pyknosed Nuclei (%),[5],40%
same,Population Tubulin-Different-Phenotype (%),[5],86%
same,Total Cell Count,[5],212
same,Population Apoptotic (%),[6],24%
same,Population Fragmented Nuclei (%),[6],4%
same,Population Healthy Nuclei (%),[6],56%
same,Population Hoechst High Intensity Objects (%),[6],3%
same,Population Membrane Permeable-Phenotype (%),[6],7%
same,Population Mitochondria Different-Phenotype (%),[6],57%
same,Population Mitotic Cells (%),[6],75%
same,Population Normal (%),[6],96%
same,Population Pyknosed Nuclei (%),[6],38%
same,Population Tubulin-Different-Phenotype (%),[6],71%
same,Total Cell Count,[6],295
same,Population Apoptotic (%),[7],88%
same,Population Fragmented Nuclei (%),[7],15%
same,Population Healthy Nuclei (%),[7],27%
same,Population Hoechst High Intensity Objects (%),[7],12%
same,Population Membrane Permeable-Phenotype (%),[7],5%
same,Population Mitochondria Different-Phenotype (%),[7],100%
same,Population Mitotic Cells (%),[7],11%
same,Population Normal (%),[7],87%
same,Population Pyknosed Nuclei (%),[7],56%
same,Population Tubulin-Different-Phenotype (%),[7],98%
same,Total Cell Count,[7],230
same,Population Apoptotic (%),[8],83%
same,Population Fragmented Nuclei (%),[8],7%
same,Population Healthy Nuclei (%),[8],35%
same,Population Hoechst High Intensity Objects (%),[8],4%
same,Population Membrane Permeable-Phenotype (%),[8],10%
same,Population Mitochondria Different-Phenotype (%),[8],81%
same,Population Mitotic Cells (%),[8],16%
same,Population Normal (%),[8],95%
same,Population Pyknosed Nuclei (%),[8],57%
same,Population Tubulin-Different-Phenotype (%),[8],96%
same,Total Cell Count,[8],162
same,Population Apoptotic (%),[9],55%
same,Population Fragmented Nuclei (%),[9],14%
same,Population Healthy Nuclei (%),[9],56%
same,Population Hoechst High Intensity Objects (%),[9],19%
same,Population Membrane Permeable-Phenotype (%),[9],2%
same,Population Mitochondria Different-Phenotype (%),[9],66%
same,Population Mitotic Cells (%),[9],44%
same,Population Normal (%),[9],80%
same,Population Pyknosed Nuclei (%),[9],29%
same,Population Tubulin-Different-Phenotype (%),[9],74%
same,Total Cell Count,[9],246
same,Population Apoptotic (%),[10],31%
same,Population Fragmented Nuclei (%),[10],4%
same,Population Healthy Nuclei (%),[10],75%
same,Population Hoechst High Intensity Objects (%),[10],1%
same,Population Membrane Permeable-Phenotype (%),[10],8%
same,Population Mitochondria Different-Phenotype (%),[10],20%
same,Population Mitotic Cells (%),[10],68%
same,Population Normal (%),[10],98%
same,Population Pyknosed Nuclei (%),[10],19%
same,Population Tubulin-Different-Phenotype (%),[10],54%
same,Total Cell Count,[10],469
same,Population Apoptotic (%),[11],92%
same,Population Fragmented Nuclei (%),[11],17%
same,Population Healthy Nuclei (%),[11],30%
same,Population Hoechst High Intensity Objects (%),[11],15%
same,Population Membrane Permeable-Phenotype (%),[11],5%
same,Population Mitochondria Different-Phenotype (%),[11],100%
same,Population Mitotic Cells (%),[11],7%
same,Population Normal (%),[11],84%
same,Population Pyknosed Nuclei (%),[11],52%
same,Population Tubulin-Different-Phenotype (%),[11],96%
same,Total Cell Count,[11],223
same,Population Fragmented Nuclei (%),[12],4%
same,Population Healthy Nuclei (%),[12],54%
same,Population Hoechst High Intensity Objects (%),[12],3%
same,Population Membrane Permeable-Phenotype (%),[12],9%
same,Population Mitochondria Different-Phenotype (%),[12],68%
same,Population Normal (%),[12],96%
same,Population Pyknosed Nuclei (%),[12],41%
same,Total Cell Count,[12],178
